In PMC10764114 (ACS Omega, 2023):

Tests used:
[1] = test system: U87-malignant glioma (ATCC-HTB-14); assay: MTT assay, cytotoxicity against U87-malignant glioma cells; format: cell-based, human; details: Homo sapiens, Glioma cell; for viability at 10 µM / viability at 40 µM / viability at 80 µM / viability at 100 µM / viability at 150 µM: read-out: % cell viability U87; for IC50: read-out: IC50 (μM ± SEM U87)
How it was run: (§1)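 Cells grown in DMEM (4.5 g/L glucose, 10% FBS, 1% penicillin/streptomycin) at 37 °C, 5% CO₂. Seeded at 1 × 10³ cells/well and left 24 h to adhere. Test compound added at 10, 40, 80, 100 or 150 μM for 48 h (text also states MTT added 24 h post-dosing). MTT in PBS added for 3 h, formazan dissolved in DMSO for 30 min, OD read at 550 nm, % viability calculated from absorbance.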

[2] = MTT assay, cytotoxicity against normal HEK293 cells; format: cell-based, human; details: human, HEK293 cells
How it was run: as §1

CC(C)Cc1ccc(C(C)C(=O)NN=Cc2ccc(OCC(=O)NN=Cc3ccc(Cl)cc3Cl)cc2)cc1 (stereo not drawn) [5h, N′-(4-(2-(2-(2,4-Dichlorobenzylidene)hydrazinyl)-2-oxoethoxy)benzylidene)-2-(4-isobutylphenyl)propanehydrazide]
viability at 10 µM [1]: 50.2%
viability at 40 µM [1]: 50.1%
viability at 80 µM [1]: 48.8%
viability at 100 µM [1]: 46%
viability at 150 µM [1]: 43.6%
IC50 [1]: 120.1 ± 0.13 µM
viability at 48 h, 10 μM [2]: 84.1%
viability at 48 h, 40 μM [2]: 79.5%
viability at 48 h, 80 μM [2]: 69.1%
viability at 48 h, 100 μM [2]: 68.3%
viability at 48 h, 150 μM [2]: 67.1%

CC(C)Cc1ccc(C(C)C(=O)NN=Cc2ccc(OCC(=O)NN=Cc3ccc(Br)cc3F)cc2)cc1 (stereo not drawn) [5j, N′-(4-(2-(2-(4-Bromo-2-fluorobenzylidene)hydrazinyl)-2-oxoethoxy)benzylidene)-2-(4-isobutylphenyl)propanehydrazide]
viability at 10 µM [1]: 187%
viability at 40 µM [1]: 128%
viability at 80 µM [1]: 94.2%
viability at 100 µM [1]: 93.1%
viability at 150 µM [1]: 78.6%
IC50 [1]: 43.71 ± 0.07 µM
viability at 48 h, 10 μM [2]: 44.5%
viability at 48 h, 40 μM [2]: 40.1%
viability at 48 h, 80 μM [2]: 38.4%
viability at 48 h, 100 μM [2]: 36.8%
viability at 48 h, 150 μM [2]: 26.3%

CC(C)Cc1ccc(C(C)C(=O)NN=Cc2ccc(OCC(=O)NN)cc2)cc1 (stereo not drawn) [compound 4, N′-(4-(2-Hydrazinyl-2-oxoethoxy)benzylidene)-2-(4-isobutylphenyl)propanehydrazide]
viability at 10 µM [1]: 72.5%
viability at 40 µM [1]: 47.9%
viability at 80 µM [1]: 41.6%
viability at 100 µM [1]: 41.3%
viability at 150 µM [1]: 33.7%
IC50 [1]: 59.9 ± 0.08 µM
viability at 48 h, 10 μM [2]: 29.1%
viability at 48 h, 40 μM [2]: 28.6%
viability at 48 h, 80 μM [2]: 28.2%
viability at 48 h, 100 μM [2]: 26.3%
viability at 48 h, 150 μM [2]: 9.96%

CCN(CC)c1ccc(C=NNC(=O)COc2ccc(C=NNC(=O)C(C)c3ccc(CC(C)C)cc3)cc2)cc1 (stereo not drawn) [5o, N′-(4-(2-(2-(4-(Diethylamino)benzylidene)hydrazinyl)-2-oxoethoxy)benzylidene)-2-(4-isobutylphenyl)propanehydrazide]
viability at 10 µM [1]: 146%
viability at 40 µM [1]: 122%
viability at 80 µM [1]: 121%
viability at 100 µM [1]: 119%
viability at 150 µM [1]: 107%
IC50 [1]: 119.7 ± 0.25 µM
viability at 48 h, 10 μM [2]: 49%
viability at 48 h, 40 μM [2]: 42.9%
viability at 48 h, 80 μM [2]: 37.7%
viability at 48 h, 100 μM [2]: 35.8%
viability at 48 h, 150 μM [2]: 35.2%

CC(C)Cc1ccc(C(C)C(=O)NN=Cc2ccc(OCC(=O)NN=Cc3ccc(F)cc3)cc2)cc1 (stereo not drawn) [5q, N′-(4-(2-(2-(4-Fluorobenzylidene)hydrazinyl)-2-oxoethoxy)benzylidene)-2-(4-isobutylphenyl)propanehydrazide]
viability at 10 µM [1]: 183%
viability at 40 µM [1]: 84%
viability at 80 µM [1]: 81.7%
viability at 100 µM [1]: 48.5%
viability at 150 µM [1]: 40.5%
IC50 [1]: 46 ± 0.08 µM
viability at 48 h, 10 μM [2]: 27.5%
viability at 48 h, 40 μM [2]: 25.4%
viability at 48 h, 80 μM [2]: 19.9%
viability at 48 h, 100 μM [2]: 19.7%
viability at 48 h, 150 μM [2]: 17.8%

COc1ccc(C=NNC(=O)COc2ccc(C=NNC(=O)C(C)c3ccc(CC(C)C)cc3)cc2)cc1OC (stereo not drawn) [5l, N′-(4-(2-(2-(3,4-Dimethoxybenzylidene)hydrazinyl)-2-oxoethoxy)benzylidene)-2-(4-isobutylphenyl)propanehydrazide]
viability at 10 µM [1]: 97%
viability at 40 µM [1]: 88.4%
viability at 80 µM [1]: 84.9%
viability at 100 µM [1]: 84.2%
viability at 150 µM [1]: 79.7%
IC50 [1]: 72.83 ± 0.06 µM
viability at 48 h, 10 μM [2]: 30.5%
viability at 48 h, 40 μM [2]: 28.1%
viability at 48 h, 80 μM [2]: 25.9%
viability at 48 h, 100 μM [2]: 24.9%
viability at 48 h, 150 μM [2]: 24.2%
